≈ marks a conversion by molar mass, not a printed value.
Assays:
[1] = system: Escherichia coli; experiment: Antibacterial activity against Escherichia coli JM83 producing aminoglycoside 2''-2a phosphotransferase by broth microdilution method; type: functional
Method in brief: (§1)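 MICs by CLSI broth microdilution in Mueller-Hinton II broth; inoculum 5 × 10^5 CFU/ml; plates read after 20 h at 35°C. Host E. coli JM83 carrying pHF022 (empty or with cloned wild-type or mutant aph(2″)-IIa gene between NdeI and HindIII). Values are averages of at least three independent experiments.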

[2] = system: Escherichia coli; experiment: Antibacterial activity against Escherichia coli JM83 harboring pHF022 containing aminoglycoside 2''-2a phosphotransferase N196D/D268N mutant by broth microdilution method; type: functional; method in brief: as §1
[3] = system: Escherichia coli; experiment: Antibacterial activity against Escherichia coli JM83 harboring pHF022 containing aminoglycoside 2''-2a phosphotransferase R92H/D268N mutant by broth microdilution method; type: functional; method in brief: as §1
[4] = system: Escherichia coli; experiment: Antibacterial activity against Escherichia coli JM83 harboring pHF022 containing aminoglycoside 2''-2a phosphotransferase R92H mutant by broth microdilution method; type: functional; method in brief: as §1
[5] = system: Escherichia coli; experiment: Antibacterial activity against Escherichia coli JM83 harboring pHF022 containing aminoglycoside 2''-2a N196D mutant by broth microdilution method; type: functional; method in brief: as §1
[6] = system: Escherichia coli; experiment: Antibacterial activity against Escherichia coli JM83 harboring pHF022 containing aminoglycoside 2''-2a D268N mutant by broth microdilution method; type: functional; method in brief: as §1
[7] = system: Escherichia coli; experiment: Antibacterial activity against Escherichia coli JM83 harboring empty pHF022 vector by broth microdilution method; type: functional; method in brief: as §1
[8] = Activity of Aminoglycoside […] 2a using ATP/GTP as second substrate by spectrophotometric assay
Method in brief: (§2)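 Enzymes were expressed in E. coli BL21(DE3) and affinity-purified: gentamicin column for wild type and N196D/D268N, kanamycin column for R92H/D268N. Activity was read by continuous PK/LDH-coupled NADH assay in 100 mM HEPES pH 7.5, 10 mM MgCl2, 20 mM KCl, 2 mM PEP, 140 μM NADH, with 5 to 10 nM enzyme. ATP/GTP was varied with kanamycin A fixed at 10 μM. Values came from nonlinear Michaelis-Menten fits.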

[9] = Activity of Aminoglycoside […] 2a N196D/D268N mutant using ATP/GTP as second substrate by spectrophotometric assay; method in brief: as §2
[10] = Activity of Aminoglycoside […] 2a R92H/D268N mutant using ATP/GTP as second substrate by spectrophotometric assay; method in brief: as §2
[11] = Ratio of Kcat to Km for Aminoglycoside […] 2a using ATP/GTP as second substrate by spectrophotometric assay; method in brief: as §2
[12] = Ratio of Kcat to Km for Aminoglycoside […] 2a N196D/D268N mutant using ATP/GTP as second substrate by spectrophotometric assay; method in brief: as §2
[13] = Ratio of Kcat to Km for Aminoglycoside […] 2a R92H/D268N mutant using ATP/GTP as second substrate by spectrophotometric assay; method in brief: as §2

Row | Molecule | MIC [1] [µg/mL] | MIC [2] [µg/mL] | MIC [3] [µg/mL] | MIC [4] [µg/mL] | MIC [5] [µg/mL] | MIC [6] [µg/mL] | MIC [7] [µg/mL] | Km [8] [µM] | kcat [8] [s⁻¹] | Km [9] [µM] | kcat [9] [s⁻¹] | Km [10] [µM] | kcat [10] [s⁻¹] | kcat/Km [11] | kcat/Km [12] | kcat/Km [13]
1 | NC[C@@H]1O[C@@H](O[C@H]2[C@H](O)[C@@H](O[C@H]3O[C@H](CO)[C@@H](O)[C@H](N)[C@H]3O)[C@H](N)C[C@@H]2N)[C@@H](O)[C@H](O)[C@H]1O [KANAMYCIN A] | 256 (≈ 528 µM) | 256 (≈ 528 µM) | 256 (≈ 528 µM) | 256 (≈ 528 µM) | 256 (≈ 528 µM) | 256 (≈ 528 µM) | 2 (≈ 4.13 µM) | 2.1 | 45.1 | < 1 | 13.8 | < 1 | 20.5 | 2.2 ×10⁷ /M/s | > 1.4 ×10⁷ /M/s | > 2 ×10⁷ /M/s
2 | CN[C@@H]1[C@@H](O)[C@@H](O[C@@H]2[C@@H](O)[C@H](O[C@H]3OC(CN)=CC[C@H]3N)[C@@H](N)C[C@H]2N)OC[C@]1(C)O [SISOMICIN] | 8 (≈ 17.9 µM) | 4 (≈ 8.94 µM) | 8 (≈ 17.9 µM) | 8 (≈ 17.9 µM) | 8 (≈ 17.9 µM) | 4 (≈ 8.94 µM) | 0.25 (≈ 0.559 µM) |  |  |  |  |  |  |  |  | 
3 | CN[C@@H]1[C@@H](O)[C@@H](O[C@@H]2[C@@H](O)[C@H](O[C@H]3O[C@H](C(C)O)[C@@H](O)[C@H](O)[C@H]3N)[C@@H](N)C[C@H]2N)OC[C@]1(C)O (single isomer, unassigned) [GENETICIN] | 512 (≈ 1030 µM) | 512 (≈ 1030 µM) | 512 (≈ 1030 µM) | 512 (≈ 1030 µM) | 512 (≈ 1030 µM) | 512 (≈ 1030 µM) | 2 (≈ 4.03 µM) |  |  |  |  |  |  |  |  | 
4 | CN[C@@H]1[C@@H](O)[C@@H](O[C@@H]2[C@@H](O)[C@H](O[C@H]3O[C@H](CN)[C@@H](O)[C@H](O)[C@H]3O)[C@@H](N)C[C@H]2NC(=O)[C@@H](O)CN)OC[C@]1(C)O [ISEPAMICIN] | 2 (≈ 3.51 µM) | 16 (≈ 28.1 µM) | 16 (≈ 28.1 µM) | 4 (≈ 7.02 µM) | 2 (≈ 3.51 µM) | 2 (≈ 3.51 µM) | 2 (≈ 3.51 µM) | 13.5 | 5.7 | 2 | 4.1 | 1.2 | 2.8 | 4.4 ×10⁵ /M/s | 2 ×10⁶ /M/s | 2.3 ×10⁶ /M/s
5 | NCC[C@H](O)C(=O)N[C@@H]1C[C@H](N)[C@@H](O[C@H]2O[C@H](CN)[C@@H](O)[C@H](O)[C@H]2O)[C@H](O)[C@H]1O[C@H]1O[C@H](CO)[C@@H](O)[C@H](N)[C@H]1O [AMIKACIN] | 2 (≈ 3.42 µM) | 16 (≈ 27.3 µM) | 16 (≈ 27.3 µM) | 2 (≈ 3.42 µM) | 2 (≈ 3.42 µM) | 2 (≈ 3.42 µM) | 2 (≈ 3.42 µM) | 62.9 | 8.3 | 13.5 | 13.8 | 23.7 | 22.3 | 1.3 ×10⁵ /M/s | 1 ×10⁶ /M/s | 9.4 ×10⁵ /M/s
6 | NC[C@H]1O[C@H](O[C@H]2[C@H](O)[C@@H](O[C@H]3O[C@H](CO)[C@@H](O)[C@H](N)[C@H]3O)[C@H](N)C[C@@H]2N)[C@H](N)C[C@@H]1O [TOBRAMYCIN] | 64 (≈ 137 µM) | 64 (≈ 137 µM) | 64 (≈ 137 µM) | 64 (≈ 137 µM) | 64 (≈ 137 µM) | 32 (≈ 68.4 µM) | 1 (≈ 2.14 µM) | 1.5 | 26.1 | < 1 | 16.6 | < 1 | 26.7 | 1.7 ×10⁷ /M/s | > 1.7 ×10⁷ /M/s | > 2.7 ×10⁷ /M/s
7 | NC[C@H]1O[C@H](O[C@H]2[C@H](O)[C@@H](O[C@H]3O[C@H](CO)[C@@H](O)[C@H](N)[C@H]3O)[C@H](N)C[C@@H]2N)[C@H](N)[C@@H](O)[C@@H]1O [BEKANAMYCIN] | 64 (≈ 132 µM) | 64 (≈ 132 µM) | 64 (≈ 132 µM) | 64 (≈ 132 µM) | 64 (≈ 132 µM) | 64 (≈ 132 µM) | 1 (≈ 2.07 µM) |  |  |  |  |  |  |  |  | 
8 | CCN[C@@H]1C[C@H](N)[C@@H](O[C@H]2OC(CN)=CC[C@H]2N)[C@H](O)[C@H]1O[C@H]1OC[C@](C)(O)[C@H](NC)[C@H]1O [NETILMICIN] | 8 (≈ 16.8 µM) | 8 (≈ 16.8 µM) | 8 (≈ 16.8 µM) | 16 (≈ 33.6 µM) | 8 (≈ 16.8 µM) | 4 (≈ 8.41 µM) | 0.25 (≈ 0.526 µM) |  |  |  |  |  |  |  |  | 
9 | Nc1nc(=O)c2ncn([C@@H]3O[C@H](COP(=O)(O)OP(=O)(O)OP(=O)(O)O)[C@@H](O)C3O)c2[nH]1 (single isomer, unassigned) |  |  |  |  |  |  |  | 70 | 9.4 | 16.2 | 10.6 | 28.2 | 8.9 | 1.3 ×10⁵ /M/s | 6.5 ×10⁵ /M/s | 3.2 ×10⁵ /M/s
10 | GENTAMICIN | 16 | 16 | 16 | 16 | 16 | 16 | 0.25 |  |  |  |  |  |  |  |  | 
11 | NC[C@@H]1CC[C@@H](N)[C@@H](O[C@H]2[C@H](O)[C@@H](O[C@H]3O[C@H](CO)[C@@H](O)[C@H](N)[C@H]3O)[C@H](N)C[C@@H]2N)O1 [DIBEKACIN] | 64 (≈ 142 µM) | 64 (≈ 142 µM) | 64 (≈ 142 µM) | 64 (≈ 142 µM) | 64 (≈ 142 µM) | 32 (≈ 70.9 µM) | 0.5 (≈ 1.11 µM) | 1.2 | 17.1 | < 1 | 16.9 | 1.2 | 27.5 | 1.4 ×10⁷ /M/s | > 1.7 ×10⁷ /M/s | 2.3 ×10⁷ /M/s
12 | Nc1ncnc2c1ncn2[C@@H]1O[C@H](COP(=O)(O)OP(=O)(O)OP(=O)(O)O)[C@@H](O)[C@H]1O |  |  |  |  |  |  |  | 16.3 | 43.3 | 5.6 | 12.1 | 29.5 | 21.4 | 2.7 ×10⁶ /M/s | 2.2 ×10⁶ /M/s | 7.2 ×10⁵ /M/s

Source: ChEMBL document CHEMBL1255425, “Mutant APH(2'')-IIa enzymes with increased activity against amikacin and isepamicin” (2010)
